Activity calls are given as the source filed them.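 How the source made its calls: active means mean IC50 of 20 µM or lower in the 24 hour cytotoxicity test; inactive means the rest.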
System: CHO-XBP1 cytotoxicity, ATPlite luminescence, 24 h
Assay: cytotoxicity in CHO-XBP1 reporter cells, SAR follow-up, cytotoxicity control for UPR apoptotic arm activator project, cell-based, 24 h exposure, ATPlite luminescence (AID 588558)
Summary of the method: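 System: CHO-XBP1 cells (Chinese hamster ovary XBP1 reporter line); Input: 1000 CHO-XBP1 cells per well; Buffer or medium: F12 with 10% FBS; Compound: dose series, DMSO ≤1%; Incubation: 24 h compound exposure at 37 °C; Detection: ATPLite 1-Step luminescence; Controls: tunicamycin 10 µg/mL positive control.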

Structure (SMILES)	IC50
O=C(Nc1nc2cc(F)cc(F)c2s1)c1ccccn1	1050 nM
O=C(Nc1ccc(S(=O)(=O)N2CCC(Cl)CC2)cc1)c1ccc([N+](=O)[O-])o1	> 80000 nM (inactive)
O=C(Nc1nc2ccc(C(F)(F)F)cc2s1)c1ccccn1	970 nM
O=C(Nc1ccc(S(=O)(=O)N2CCCC2)cc1)c1ccc([N+](=O)[O-])o1	19200 nM
O=C(Nc1nc2cc(F)ccc2s1)c1ccccn1	1260 nM
O=C(Nc1ccc(S(=O)(=O)N2CCC3(CCCCC3)CC2)cc1)c1ccc([N+](=O)[O-])o1	9050 nM
O=C(Nc1ccc(S(=O)(=O)N2CCC(O)CC2)cc1)c1ccc([N+](=O)[O-])o1	27900 nM (inactive)
O=C(Nc1nc2c(F)cc(F)cc2s1)c1ccccn1	1590 nM
O=C(Nc1nc2ccc(F)c(F)c2s1)c1ccccn1	1190 nM
O=C(Nc1ccc(S(=O)(=O)N2CCOCC2)cc1)c1ccc([N+](=O)[O-])o1	32300 nM (inactive)
CC1CCN(S(=O)(=O)c2ccc(NC(=O)c3ccc([N+](=O)[O-])o3)cc2)CC1	32200 nM (inactive)
CC1CN(S(=O)(=O)c2ccc(NC(=O)c3ccc([N+](=O)[O-])o3)cc2)CC(C)O1 (stereo not given)	34900 nM (inactive)
O=C(Nc1ccc(S(=O)(=O)c2ccccc2)cc1)c1ccc([N+](=O)[O-])o1	18500 nM
O=C(Nc1ccc(S(=O)(=O)N2CCC(F)CC2)cc1)c1ccc([N+](=O)[O-])o1	24700 nM (inactive)
O=C(Nc1nc2c(F)ccc(F)c2s1)c1ccccn1	1060 nM
CC(C)(C)C1CCN(S(=O)(=O)c2ccc(NC(=O)c3ccc([N+](=O)[O-])o3)cc2)CC1	2680 nM
O=C(Nc1nc2c(F)c(F)ccc2s1)c1ccccn1	1350 nM
Cc1cc(C)c2nc(NC(=O)c3ccccn3)sc2c1	3750 nM
O=C(Nc1ccc(S(=O)(=O)C2CCCCC2)cc1)c1ccc([N+](=O)[O-])o1	22100 nM (inactive)
O=C(Nc1nc2c(F)cccc2s1)c1ccccn1	1420 nM
O=C(Nc1nc2ccc(Cl)cc2s1)c1ccccn1	1360 nM
O=C(Nc1ccc(S(=O)(=O)N2CCNCC2)cc1)c1ccc([N+](=O)[O-])o1	> 80000 nM (inactive)
CC1(C)CCN(S(=O)(=O)c2ccc(NC(=O)c3ccc([N+](=O)[O-])o3)cc2)CC1	18000 nM
O=C(Nc1ccc(S(=O)(=O)N2CCOCC2)cc1)c1ccc([N+](=O)[O-])s1	> 80000 nM (inactive)
O=C(Nc1nc2cc(F)c(F)cc2s1)c1ccccn1	1810 nM
O=C(Nc1nc2c(Cl)cc(Cl)cc2s1)c1ccccn1	8770 nM
O=C(Nc1nc2cccc(F)c2s1)c1ccccn1	1760 nM
O=C(Nc1ccc(S(=O)(=O)N2CCCCC2)cc1)c1ccc([N+](=O)[O-])o1	> 80000 nM (inactive)
O=C(Nc1ccc(S(=O)(=O)C2CCOCC2)cc1)c1ccc([N+](=O)[O-])o1	37600 nM (inactive)
O=C(Nc1nc2ccc(F)cc2s1)c1ccccn1	1990 nM

— PubChem BioAssay AID588558 (Sanford-Burnham Center for Chemical Genomics, 2011)
